Most compounds without a hit are left out; they make up all but 3.3% or so of the library.
PRMT1 FP inh: PRMT1 methyltransferase inhibitors, primary screen, biochemical, fluorescence polarization; Protein arginine N-methyltransferase 1 (Homo sapiens), Q99873; recombinant PRMT1, activity-based probe fluorescence polarization; inhibition, % at 2.79 µM; 370,000 compounds, 1.3% hits;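 active = inhibition above about 21% made by adding two undisclosed values, limit read from the data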
TDP2 absorb: human TDP2 enzyme inhibitors, primary screen, biochemical, epi absorbance, recombinant enzyme; T5PNP hydrolysis, p-nitrophenol absorbance 415 nm; 370,000 compounds, 0.34% hits; AID 720702, 2013; inhibition, % at 12.8 µM;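 active = inhibition above the mean of all tested compounds plus 3 SD, set per campaign, cut at about 25% in these data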;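 note: 0% = DMSO with enzyme and 100% = buffer with substrate but no TDP2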
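System – recombinant human TDP2 · Amount – 120 nM TDP2 per well · Buffer or medium – Mg2+-containing Tris-HCl buffer, pH 7.5 · Reagent – T5PNP substrate, 5 mM · Dosing – 12.8 µM single point, 1% DMSO · Incubation – 2 h at 37 °C · Measured by – epi absorbance · Read-out basis – percent inhibition · Benchmarks – high control without enzyme, low control DMSO plus TDP2 · Repeats – singlicate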
LEDGF integ inh: blockers of LEDGF/p75-dependent integrase strand transfer – biochemical, TR-FRET, high throughput, primary screen; TR-FRET IN-LEDGF/p75 DNA integration, Eu/Cy5; AID 743269, 2014; HIV-1 integrase (with human LEDGF/p75); 370,000 compounds, 0.64% hits; inhibition, % at 3.7 µM;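 active = inhibition above the screen-wide mean plus 3 SD, cut at about 13% in these data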;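 note: signal is the Cy5 over europium emission ratio at 671 and 618 nm; 0% = plate median of compound wells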
UHRF1 MBD2 ctr: UHRF1 methylated DNA binding inhibitors, primary screen, counter-screen for MBD2 inhibitor project, biochemical, TR-FRET, human UHRF1, single concentration; inhibition, % at 4.4 µM; 370,000 compounds, 0.75% hits; AID 687016, 2013; UHRF1 binding to methylated oligo; in the data active = inhibition above about 21%;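 note: UHRF1 SRA domain binding a hemimethylated CpG hairpin DNA probe; 0% = median of test compound wells and 100% = reference inhibitor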
SIAE primary: human SIAE inhibitors, primary screen, biochemical, fluorescence polarization, FP-Rh probe, 1536-well HTS; inhibition, % at 9.66 µM; 370,000 compounds, 0.69% hits; SIAE FP-Rh probe binding; Sialate O-acetylesterase (Homo sapiens), Q9HAT2; AID 1053197, 2014;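 active = inhibition above a cutoff: mean of compounds within the control limits plus 3 SD of those, cut at about 17% in these data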;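 note: 0% = plate median of compound wells and 100% = probe without SIAE protein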
MBD2 inh: inhibitors of MBD2 binding to methylated DNA, primary screen, biochemical, TR-FRET, DNA-binding domain, human; Methyl-CpG-binding domain protein 2 (Homo sapiens), Q9UBB5; MBD2 binding to methylated oligonucleotide; inhibition, % at 4.4 µM; 370,000 compounds, 0.31% hits; in the data active = inhibition above about 13%
An asterisk follows results filed as active.

SMILES	PRMT1 FP inh	TDP2 absorb	LEDGF integ inh	UHRF1 MBD2 ctr	SIAE primary	MBD2 inh
O=C(C1CCCO1)N1CCN(S(=O)(=O)c2ccc(F)cc2)CC1 (stereo not given)	24*	-4	-5	0	0	0
O=C(CSc1nnc(-c2ccccc2)o1)c1nnc(-c2ccccc2)o1	24*	8	-1	-3	-10	-3
Clc1ccc2nc(-c3cccc(Br)c3)c(Cc3ccccc3)n2c1	-1	-6	0	21*	-8	3
CC(C)C(=O)Nc1nnc(Cc2c[nH]c3ccccc23)s1	-6	-4	4	-3	-1	-4
Cc1ccc2nc3c(c(C(=O)O)c2c1)CCC3	6	19	0	21*	-2	-3
CCc1ccc(NC(=O)C(=O)NCC(O)c2ccccc2)cc1 (stereo not given)	-3	-21	-1	52*	-2	-4
COC(=O)[C@]12C[C@H](CC(=O)N3CCCCC3)C(=O)N(Cc3ccc(Cl)cc3Cl)C1=C[C@H](C1CCCC1)O[C@@H]2C	-1	-4	-3	-1	-8	-1
CC1c2cccn2CCN1S(=O)(=O)c1ccc(F)cc1 (stereo not given)	5	8	2	30*	7	6
Cc1ccc2nc(N3C(=O)C(O)=C(C(=O)c4ccc(C)o4)C3c3ccco3)sc2c1 (stereo not given)	15	3	8	0	2	-5
O=C1[C@H]2[C@@H](c3ccccc3)N[C@]3(CCCN(Cc4ccc(F)cc4)C3=O)[C@H]2C(=O)N1Cc1ccccc1	1	-2	0	23*	-1	10
Cc1cccc(N=C2NC(=O)S/C2=C\c2ccco2)c1	21*	-9	3	-3	1	-6
Cc1cccnc1NC(=O)/C=C/c1ccc2c(c1)OCO2	0	14	7	23*	1	6
O=C1/C(=C/c2ccco2)CCc2ccccc21	7	5	6	3	7	-1
O=C(NCCc1ccccc1)C(c1cccs1)N(C(=O)c1csnn1)C1CC1 (stereo not given)	-2	-1	0	-3	18*	-3
COc1ccc(CCN(Cc2cccs2)S(=O)(=O)c2ccc(C)s2)cc1OC	3	-4	1	0	-3	2
Cc1cccnc1NC(=O)c1ccc2c(c1)OCO2	4	9	-2	-1	-2	0
CC1(C)CC(=O)C2=C(C1)OC(N)=C(C#N)C2c1cccs1 (stereo not given)	2	4	0	2	1	-1
CCSC(=Nc1ccccc1)C1=C(O)COC1=O	1	3	-2	-2	19*	2
Cc1ccc(NC(=O)CSc2ncnc3ccccc23)cc1S(=O)(=O)N1CCCCC1	23*	-13	-8	5	-37	0
Cc1cccc(CS(=O)(=O)c2ncc(Cl)c(C(=O)NCc3ccc4c(c3)OCO4)n2)c1	22*	1	-2	-1	8	-6
Cc1cccc(NC(=O)CCS(=O)(=O)c2cccc3nonc23)c1C	-2	0	-1	27*	-3	11
COc1cc(C(F)(F)F)nc2ccc(C#CCOC(=O)Nc3ccccc3)cc12	-1	3	-1	21*	-13	5
CCCOC(=O)c1c(N)sc2c1CCC2	10	-7	2	0	1	-5
C[C@H]1COc2cc(N3CCCC3)ccc2S(=O)(=O)N1C	0	-6	-1	-1	7	2
C=C1CCC2[C@](C)(CO)[C@H](O)CC[C@@]2(C)[C@@H]1C/C=C1\C(=O)OC[C@H]1O (stereo not given in full)	4	7	-1	0	-9	-6
SMILES	PRMT1 FP inh	TDP2 absorb	LEDGF integ inh	UHRF1 MBD2 ctr	SIAE primary	MBD2 inh
COC(=O)C(C(=O)OC)[C@H]1C=C[C@@H](C(=O)NS(=O)(=O)c2ccc(C)cc2)N(C(C)=O)C1	6	-4	0	5	2	-1
C=CCN1[C@@H](C)COc2cccc(F)c2S1(=O)=O	2	10	1	0	0	-5
CN1c2ccccc2C(C)(C)[C@]12C=Cc1cc(O)ccc1O2	10	4	2	-11	-78	-2
Cc1ccc(CN[C@@H]2CC[C@@]34CCCN3C(=O)CCC[C@H]4C2)o1	0	13	1	0	-2	1
Cc1cccc(Nc2nc(-c3sc(C)nc3C)cs2)c1	-1	1	1	25*	9	5
CC1(C(=O)NCc2cccc(C(F)(F)F)c2)CCN1Cc1ccc(-c2ccccc2)o1 (stereo not given)	22*	-29	5	1	-5	2
O=C(NCCc1c[nH]c2ccccc12)OCc1cn(Cc2ccc(C(F)(F)F)cc2)nn1	-6	3	-1	4	4	-2
CCCC#Cc1ccc2c(c1)O[C@@H](CN(C)Cc1ccc3c(c1)OCO3)[C@H](C)CN([C@@H](C)CO)S2(=O)=O	3	-9	-5	21*	-5	12
CCOC(=O)c1cnc(Nc2nc3ccccc3o2)nc1CN1CCN(C)CC1	0	-4	18*	-5	6	-3
CCOC(=O)[C@]12CCCC=C1N(CCCOC)C(=O)[C@@H]2CC(=O)NCc1ccc(OC)c(OC)c1	2	4	-2	2	2	-1
CC(=O)N1c2ccc(S(=O)(=O)NCC3CCC(C(=O)NC4CCC(C)CC4)CC3)cc2CC1C (stereo not given)	0	12	-5	4	-7	0
NC(=O)CSc1cn(Cc2ccccc2)c2ccccc12	23*	0	-4	0	5	2
CCCCc1nc(SCC(=O)Nc2nnc(CCCC)s2)n[nH]1	3	8	-2	1	-1	5
COc1cccc(NC(=O)Nc2nc3ncccn3c2-c2ccc(C(F)(F)F)cc2)c1	-4	5	5	0	0	-3
Cc1ccc(Cc2c(-c3ccco3)nc3ccc(C)cn23)cc1	21*	-11	5	24*	3	4
CN(C1=C(NC(=O)c2ccccc2)C(=O)c2ccccc2C1=O)C1CCS(=O)(=O)C1 (stereo not given)	7	33*	11	-10	0	-12

Compound activity (PubChem)
